ChEMBL document CHEMBL1121616, “Bradykinin analogues containing N alpha-methyl amino acids” (1980)
“And” between values parts separate entries of the source, which are not always exact repeats. Equal values may be shown once. Non-standard residues stand in square brackets, D forms with d. Residues, ends and D or L forms follow the SMILES beside them. NMeR = CN[C@@H](CCCNC(=N)N)C(=O)O; NMeF = CN[C@@H](Cc1ccccc1)C(=O)O; Sar = CNCC(=O)O

Legend:
Cavia porcellus [1] = species: Cavia porcellus; assay: Compound was evaluated for mean percent change from control contractions of isolated guinea pig ilea produced by Bradykinin (Brdkn) at a concentration of 10 ug/mL; format: functional
Outline: (§1)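 Isolated guinea pig ileum segments. Two control contractions to each agonist were elicited at regular 3- or 4-min intervals. Three sets of contractions were then elicited in the presence of the test compound, the first set used for equilibration. The mean of the last two treated sets was compared with the mean of the controls and expressed as percent change.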

Cavia porcellus [2] = species: Cavia porcellus; assay: Compound was evaluated for mean percent change from control contractions of isolated guinea pig ilea produced by Acetylcholine (ACh) at a concentration of 10 ug/mL; format: functional; outline: as §1
Cavia porcellus [3] = species: Cavia porcellus; assay: Compound was evaluated for mean percent change from control contractions of isolated guinea pig ilea produced by Prostaglandin E2 (PGE2) at a concentration of 10 ug/mL; format: functional; outline: as §1
Cavia porcellus [4] = species: Cavia porcellus; assay: Compound was evaluated for muscle stimulating potency in isolated guinea pig ilea relative to bradykinin triacetate (1); format: functional, Muscle tissue
Outline: (§2)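 Isolated guinea pig ileum segments were used in four-point parallel-line bioassays against bradykinin triacetate, with potency calculated on a weight basis. Doses were given at 4-min intervals in a randomized block design, and the bath was rinsed after peak contraction. Relative potency and fiducial limits were estimated from contraction magnitudes by Finney's method. Only assays without significant deviation from parallelism were accepted.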

Cavia porcellus [5] = species: Cavia porcellus; assay: Compound was evaluated for mean percent change from control contractions of isolated guinea pig ilea produced by Acetylcholine (ACh) at a concentration of 3 ug/mL; format: functional; outline: as §1
Cavia porcellus [6] = species: Cavia porcellus; assay: Compound was evaluated for mean percent change from control contractions of isolated guinea pig ilea produced by Bradykinin (Brdkn) at a concentration of 3 ug/mL; format: functional; outline: as §1
Cavia porcellus [7] = species: Cavia porcellus; assay: Compound was evaluated for mean percent change from control contractions of isolated guinea pig ilea produced by Prostaglandin E2 (PGE2) at a concentration of 1 ug/mL; format: functional; outline: as §1
Cavia porcellus [8] = species: Cavia porcellus; assay: Compound was evaluated for mean percent change from control contractions of isolated guinea pig ilea produced by Acetylcholine (ACh) at a concentration of 1 ug/mL; format: functional; outline: as §1
Cavia porcellus [9] = species: Cavia porcellus; assay: Compound was evaluated for mean percent change from control contractions of isolated guinea pig ilea produced by Bradykinin (Brdkn) at a concentration of 1 ug/mL; format: functional; outline: as §1
Cavia porcellus [10] = species: Cavia porcellus; assay: Compound was evaluated for mean percent change from control contractions of isolated guinea pig ilea produced by Prostaglandin E2 (PGE2) at a concentration of 3 ug/mL; format: functional; outline: as §1
Cavia porcellus [11] = species: Cavia porcellus; assay: Compound was evaluated for mean percent change from control contractions of isolated guinea pig ilea produced by Prostaglandin E2 (PGE2) at a concentration of 30 ug/mL; format: functional; outline: as §1
Cavia porcellus [12] = species: Cavia porcellus; assay: Compound was evaluated for mean percent change from control contractions of isolated guinea pig ilea produced by Bradykinin (Brdkn) at a concentration of 30 ug/mL; format: functional; outline: as §1
Cavia porcellus [13] = species: Cavia porcellus; assay: Compound was evaluated for mean percent change from control contractions of isolated guinea pig ilea produced by Acetylcholine (ACh) at a concentration of 30 ug/mL; format: functional; outline: as §1
Cavia porcellus [14] = species: Cavia porcellus; assay: Compound was evaluated for mean percent change from control contractions of isolated guinea pig ilea produced by Bradykinin (Brdkn) at a concentration of 1.0 ug/mL; format: functional; outline: as §1
Cavia porcellus [15] = species: Cavia porcellus; assay: Compound was evaluated for mean percent change from control contractions of isolated guinea pig ilea produced by Prostaglandin E2 (PGE2) at a concentration of 10.0 ug/mL; format: functional; outline: as §1
Cavia porcellus [16] = species: Cavia porcellus; assay: Compound was evaluated for mean percent change from control contractions of isolated guinea pig ilea produced by Bradykinin (Brdkn) at a concentration of 10.0 ug/mL; format: functional; outline: as §1
Cavia porcellus [17] = species: Cavia porcellus; assay: Compound was evaluated for mean percent change from control contractions of isolated guinea pig ilea produced by Prostaglandin E2 (PGE2) at a concentration of 0.1 ug/mL; format: functional; outline: as §1
Cavia porcellus [18] = species: Cavia porcellus; assay: Compound was evaluated for mean percent change from control contractions of isolated guinea pig ilea produced by Acetylcholine (ACh) at a concentration of 0.01 ug/mL; format: functional; outline: as §1
Cavia porcellus [19] = species: Cavia porcellus; assay: Compound was evaluated for mean percent change from control contractions of isolated guinea pig ilea produced by Acetylcholine (ACh) at a concentration of 10.0 ug/mL; format: functional; outline: as §1
Cavia porcellus [20] = species: Cavia porcellus; assay: Compound was evaluated for mean percent change from control contractions of isolated guinea pig ilea produced by Prostaglandin E2 (PGE2) at a concentration of 0.01 ug/mL; format: functional; outline: as §1
Cavia porcellus [21] = species: Cavia porcellus; assay: Compound was evaluated for mean percent change from control contractions of isolated guinea pig ilea produced by Acetylcholine (ACh) at a concentration of 1.0 ug/mL; format: functional; outline: as §1
Cavia porcellus [22] = species: Cavia porcellus; assay: Compound was evaluated for mean percent change from control contractions of isolated guinea pig ilea produced by Acetylcholine (ACh) at a concentration of 0.1 ug/mL; format: functional; outline: as §1
Cavia porcellus [23] = species: Cavia porcellus; assay: Compound was evaluated for mean percent change from control contractions of isolated guinea pig ilea produced by Bradykinin (Brdkn) at a concentration of 0.01 ug/mL; format: functional; outline: as §1
Cavia porcellus [24] = species: Cavia porcellus; assay: Compound was evaluated for mean percent change from control contractions of isolated guinea pig ilea produced by Bradykinin (Brdkn) at a concentration of 0.1 ug/mL; format: functional; outline: as §1
Cavia porcellus [25] = species: Cavia porcellus; assay: Compound was evaluated for muscle stimulating potency in isolated guinea pig ilea; format: functional, Muscle tissue; outline: as §2

SMILES	Change (Cavia porcellus [1])	Change (Cavia porcellus [2])	Change (Cavia porcellus [3])	Potency (Cavia porcellus [4])	Change (Cavia porcellus [5])	Change (Cavia porcellus [6])	Change (Cavia porcellus [7])	Change (Cavia porcellus [8])	Change (Cavia porcellus [9])	Change (Cavia porcellus [10])	also measured
CN(C(=O)[C@H](Cc1ccccc1)NC(=O)[C@@H]1CCCN1C(=O)[C@H](CO)NC(=O)[C@H](Cc1ccccc1)NC(=O)CNC(=O)[C@@H]1CCCN1C(=O)[C@@H]1CCCN1C(=O)[C@@H](N)CCCN=C(N)N)[C@@H](CCCN=C(N)N)C(=O)O	-64%	-28%	7%	0.0046							
CN(C(=O)[C@@H]1CCCN1C(=O)[C@H](CO)NC(=O)[C@H](Cc1ccccc1)NC(=O)CNC(=O)[C@@H]1CCCN1C(=O)[C@@H]1CCCN1C(=O)[C@@H](N)CCCN=C(N)N)[C@@H](Cc1ccccc1)C(=O)N[C@@H](CCCN=C(N)N)C(=O)O (H-RPPGFSP[NMeF]R-OH)	-97%	-75%	-88%	0.015	-41%	-81%	-17%	-6%	-27%	-60%	
CN(C(=O)CNC(=O)[C@@H]1CCCN1C(=O)[C@@H]1CCCN1C(=O)[C@@H](N)CCCN=C(N)N)[C@@H](Cc1ccccc1)C(=O)N[C@@H](CO)C(=O)N1CCC[C@H]1C(=O)N[C@@H](Cc1ccccc1)C(=O)N[C@@H](CCCN=C(N)N)C(=O)O (H-RPPG[NMeF]SPFR-OH)	-32%	-31%	1%	0.01							
CN(CC(=O)N[C@@H](Cc1ccccc1)C(=O)N[C@@H](CO)C(=O)N1CCC[C@H]1C(=O)N[C@@H](Cc1ccccc1)C(=O)N[C@@H](CCCN=C(N)N)C(=O)O)C(=O)[C@@H]1CCCN1C(=O)[C@@H]1CCCN1C(=O)[C@@H](N)CCCN=C(N)N (H-RPP[Sar]FSPFR-OH)	-25%	-58%	-85%	0.0039	-9%	21%	-20%	-32%	5%	-27%	Change (Cavia porcellus [11]): -69%; Change (Cavia porcellus [12]): -40%; Change (Cavia porcellus [13]): -70%
CN[C@@H](CCCN=C(N)N)C(=O)N1CCC[C@H]1C(=O)N1CCC[C@H]1C(=O)NCC(=O)N[C@@H](Cc1ccccc1)C(=O)N[C@@H](CO)C(=O)N1CCC[C@H]1C(=O)N[C@@H](Cc1ccccc1)C(=O)N[C@@H](CCCN=C(N)N)C(=O)O (H-[NMeR]PPGFSPFR-OH)				0.61							Change (Cavia porcellus [14]): -100%; Change (Cavia porcellus [15]): -95% and -83%; Change (Cavia porcellus [16]): -100%; Change (Cavia porcellus [17]): -88%; Change (Cavia porcellus [18]): -29%; Change (Cavia porcellus [19]): -97%; Change (Cavia porcellus [20]): -28%; Change (Cavia porcellus [21]): -100%; Change (Cavia porcellus [22]): -67%; Change (Cavia porcellus [23]): -88%; Change (Cavia porcellus [24]): -100%
N=C(N)NCCC[C@H](NC(=O)[C@H](Cc1ccccc1)NC(=O)[C@@H]1CCCN1C(=O)[C@H](CO)NC(=O)[C@H](Cc1ccccc1)NC(=O)CNC(=O)[C@@H]1CCCN1C(=O)[C@@H]1CCCN1C(=O)[C@@H](N)CCCNC(=N)N)C(=O)O [BRADYKININ] (H-RPPGFSPFR-OH)											Potency (Cavia porcellus [25]): 1
